Laboratory results reported in ChEMBL document CHEMBL1138502, “Discovery and biological evaluation of novel cyanoguanidine P2X(7) antagonists with analgesic activity in a rat model of neuropathic pain” (J Med Chem, 2009).
Each block holds one compound with its values, some of them ahead of it. Activity calls are given as the source filed them. No cut-off for these calls is given here.

Assays:
[1] = Selectivity for P2X7 receptor over potassium channel
[2] = tested on: Rattus norvegicus; assay: Antinociceptive activity in ip dosed rat L5-L6 spinal nerve ligation model of neuropathic pain assessed as reduction in tactile allodynia; type: functional; parameters: Activity: scale not given: the % may be the effect or the level left; conditions: for ED50: Rattus norvegicus, Spinal nerve, ip
How it was run: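 Intraperitoneal dosing in rats with L5-L6 spinal nerve ligation (Chung model). Tactile allodynia was measured by von Frey testing. ED50 in µmol/kg and maximum efficacy (%) are the mean of six animals.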

[3] = biological target: P2Y purinoceptor 2 (Homo sapiens) (UniProt P41231); assay: Activity at P2Y2 receptor up to 10 uM
[4] = tested on: Rattus norvegicus; assay: Antiallodynic activity in rat L5-L6 spinal nerve ligation model of neuropathic pain assessed as inhibition of mechanical allodynia at 100 umol/kg, po administered twice daily for 4 days once on day 5; type: functional; parameters: scale not given: the % may be the effect or the level left
How it was run: (§1)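 Rats with L5-L6 spinal nerve ligation (Chung model) received vehicle (5% DMSO/PEG) or compound at 100 µmol/kg orally twice a day for four days. On day 5, vehicle or compound was given orally 1 h before von Frey testing for mechanical allodynia. Results are % effect ± SEM, N = 6 per group, with P vs the respective vehicle group.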

[5] = biological target: T1, P2X purinoceptor 3 (Homo sapiens) (UniProt P56373); assay: Activity at P2X3 receptor up to 10 uM
T1 sequence (whole entry): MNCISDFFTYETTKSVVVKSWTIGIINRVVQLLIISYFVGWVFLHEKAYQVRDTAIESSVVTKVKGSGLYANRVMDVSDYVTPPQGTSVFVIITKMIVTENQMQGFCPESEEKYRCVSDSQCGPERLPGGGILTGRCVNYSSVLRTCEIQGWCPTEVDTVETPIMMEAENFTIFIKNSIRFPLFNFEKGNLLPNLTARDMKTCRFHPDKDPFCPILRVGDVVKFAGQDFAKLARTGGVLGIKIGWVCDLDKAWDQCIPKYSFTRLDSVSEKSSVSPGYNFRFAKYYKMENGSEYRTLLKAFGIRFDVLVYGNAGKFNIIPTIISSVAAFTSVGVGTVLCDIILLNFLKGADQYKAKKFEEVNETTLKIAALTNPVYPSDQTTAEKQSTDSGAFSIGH

[6] = biological target: T2, P2X purinoceptor 4 (Homo sapiens) (UniProt Q99571); assay: Activity at P2X4 receptor up to 10 uM
T2 sequence (whole entry): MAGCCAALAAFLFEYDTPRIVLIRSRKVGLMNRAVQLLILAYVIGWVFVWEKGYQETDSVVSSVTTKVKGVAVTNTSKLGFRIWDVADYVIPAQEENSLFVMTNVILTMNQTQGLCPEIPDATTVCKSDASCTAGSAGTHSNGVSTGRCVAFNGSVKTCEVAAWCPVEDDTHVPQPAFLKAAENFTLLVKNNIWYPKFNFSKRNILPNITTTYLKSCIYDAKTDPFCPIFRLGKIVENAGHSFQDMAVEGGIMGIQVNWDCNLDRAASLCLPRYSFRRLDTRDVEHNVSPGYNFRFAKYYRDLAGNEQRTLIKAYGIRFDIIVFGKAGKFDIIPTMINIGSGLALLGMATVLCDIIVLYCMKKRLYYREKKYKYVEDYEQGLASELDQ

[7] = tested on: Rattus norvegicus; assay: Antiallodynic activity in rat L5-L6 spinal nerve ligation model of neuropathic pain assessed as inhibition of mechanical allodynia at 100 umol/kg, po single administration; type: functional; parameters: scale not given: the % may be the effect or the level left
How it was run: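 Chung-model rats (L5-L6 spinal nerve ligation) were given a single oral dose, with 5% DMSO/PEG as vehicle. Mechanical allodynia was read by von Frey testing and expressed as % effect ± SEM, N = 6 per group, compared with vehicle.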

[8] = tested on: Rattus norvegicus; assay: Antiallodynic activity in rat L5-L6 spinal nerve ligation model of neuropathic pain assessed as inhibition of mechanical allodynia after chronic administration of vehicle twice daily for 4 days followed by acute dose of 100 umol/kg, po on day 5; type: functional; parameters: scale not given: the % may be the effect or the level left; how it was run: as §1
[9] = biological target: T3, P2X purinoceptor 7 (Homo sapiens, UniProt Q99572); assay: Antagonist activity at human cloned P2X7 receptor expressed in HEK293 cells assessed as inhibition of calcium flux by FLIPR assay; type: functional, cell-based
T3 sequence (Q99572 whole entry): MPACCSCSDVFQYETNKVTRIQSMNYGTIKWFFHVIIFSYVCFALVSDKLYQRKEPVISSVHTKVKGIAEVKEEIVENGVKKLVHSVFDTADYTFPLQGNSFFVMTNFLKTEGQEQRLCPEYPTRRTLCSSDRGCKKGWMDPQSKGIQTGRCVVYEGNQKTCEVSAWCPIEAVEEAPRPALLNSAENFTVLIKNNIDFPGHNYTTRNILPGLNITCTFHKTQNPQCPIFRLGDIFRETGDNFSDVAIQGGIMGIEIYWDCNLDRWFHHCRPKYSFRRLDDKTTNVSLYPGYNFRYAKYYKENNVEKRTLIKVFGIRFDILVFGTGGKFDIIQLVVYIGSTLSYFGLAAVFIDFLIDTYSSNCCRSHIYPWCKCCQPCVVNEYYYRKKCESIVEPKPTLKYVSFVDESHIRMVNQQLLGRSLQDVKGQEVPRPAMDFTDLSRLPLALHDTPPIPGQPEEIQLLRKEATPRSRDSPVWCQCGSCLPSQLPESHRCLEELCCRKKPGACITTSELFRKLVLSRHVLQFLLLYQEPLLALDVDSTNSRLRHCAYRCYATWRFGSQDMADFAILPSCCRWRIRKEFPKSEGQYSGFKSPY
How it was run: (§2)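 Calcium influx read on a fluorometric imaging plate reader with Fluo-4 as the calcium-sensing dye. The P2X7 agonist was benzoylbenzoic ATP (BzATP). pIC50 values are the mean of two experiments unless otherwise indicated; some values are the mean of more than two experiments, with standard deviation shown.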

[10] = biological target: T4, P2X purinoceptor 7 (Rattus norvegicus, UniProt Q64663); assay: Antagonist activity at rat cloned P2X7 receptor expressed in HEK293 cells assessed as inhibition of calcium flux by FLIPR assay; type: functional, cell-based; how it was run: as §2
T4 sequence (Q64663 whole entry): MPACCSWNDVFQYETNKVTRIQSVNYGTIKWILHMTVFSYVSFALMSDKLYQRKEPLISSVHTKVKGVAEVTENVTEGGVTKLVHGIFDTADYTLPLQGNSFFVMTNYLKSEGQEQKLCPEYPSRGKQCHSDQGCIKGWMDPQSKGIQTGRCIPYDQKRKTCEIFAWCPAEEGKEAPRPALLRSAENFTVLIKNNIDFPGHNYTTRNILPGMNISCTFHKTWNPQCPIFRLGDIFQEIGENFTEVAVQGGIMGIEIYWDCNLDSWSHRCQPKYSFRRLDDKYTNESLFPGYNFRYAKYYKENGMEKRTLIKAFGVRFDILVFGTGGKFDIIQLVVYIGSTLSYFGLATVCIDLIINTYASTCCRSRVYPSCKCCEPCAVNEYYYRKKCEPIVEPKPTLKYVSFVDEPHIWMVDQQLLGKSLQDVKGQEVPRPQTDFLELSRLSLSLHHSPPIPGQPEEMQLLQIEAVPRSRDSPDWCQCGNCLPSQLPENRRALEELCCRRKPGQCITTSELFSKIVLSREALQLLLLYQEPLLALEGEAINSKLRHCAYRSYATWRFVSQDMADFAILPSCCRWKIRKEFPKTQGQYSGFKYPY

[11] = Oral bioavailability in rat; type: ADME, organism-based; conditions: in vivo
[12] = Bioavailability in rat at 10 umol/kg, ip; type: ADME, organism-based; conditions: in vivo

Sequence of P2Y purinoceptor 2 (Homo sapiens) (P41231 whole entry): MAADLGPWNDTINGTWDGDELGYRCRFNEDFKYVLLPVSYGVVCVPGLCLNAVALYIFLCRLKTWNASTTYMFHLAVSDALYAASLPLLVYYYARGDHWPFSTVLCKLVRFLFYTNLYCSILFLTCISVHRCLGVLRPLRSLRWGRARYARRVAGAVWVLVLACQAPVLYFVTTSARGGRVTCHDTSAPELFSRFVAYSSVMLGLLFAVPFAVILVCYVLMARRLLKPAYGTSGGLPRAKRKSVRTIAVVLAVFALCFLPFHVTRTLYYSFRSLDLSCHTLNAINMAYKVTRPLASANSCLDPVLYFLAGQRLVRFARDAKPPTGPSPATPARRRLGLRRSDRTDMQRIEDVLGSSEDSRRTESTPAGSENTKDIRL

Compound: Cc1ncccc1N/C(=N\C#N)NC(NC(=O)Cc1ccc(Cl)cc1)C(C)(C)C (centres undefined)
Activity [2]: 82%
ED50 [2]: 38 µmol/kg
Activity [3]: inactive
Activity [4]: 61%
Activity [5]: inactive
Activity [6]: inactive
Activity [7]: 45%
Activity [8]: 44%

Compound: COc1ccc(CC(=O)NC(N/C(=N/C#N)Nc2cccc3ncccc23)C(C)(C)C)cc1OC (centres undefined)
Activity [2]: 65%
ED50 [2]: 41 µmol/kg
Activity [3]: inactive
Activity [5]: inactive
Activity [6]: inactive
IC50 [9]: 0.0398 µM
bioavailability [12]: 79%

Compound: COc1ccc(CC(=O)NC(N/C(=N/C#N)Nc2ccccc2C)C(C)(C)C)cc1OC (stereo in doubt; 13)
Activity [2]: 59%
ED50 [2]: 77 µmol/kg
Activity [3]: inactive
Activity [5]: inactive
Activity [6]: inactive

Continued, values first:

Selectivity ratio [1]: 100
Compound: COc1ncccc1N/C(=N\C#N)NC(NC(=O)c1ccc(Cl)cc1)C(C)(Cl)Cl (centres undefined)

IC50 [9]: 0.0316 µM
IC50 [10]: 0.0398 µM
bioavailability [11]: 36%
bioavailability [12]: 54%
Compound: Cc1ncccc1NC(=NC(NC(=O)Cc1ccc(Cl)cc1)C(C)(C)C)NC#N (centres undefined)

Activity [3]: inactive
Activity [5]: inactive
Activity [6]: inactive
Compound: COc1ccc(CC(=O)NC(N/C(=N/C#N)Nc2cc(C)ccc2C)C(C)(C)C)cc1OC (centres undefined)

Selectivity ratio [1]: 100
Compound: CC(Cl)(Cl)C(NC(=O)c1ccc(Cl)cc1)N/C(=N/C#N)Nc1cccnc1Cl (centres undefined)
